ChEMBL document CHEMBL4513216, “Probing the Open Global Health Chemical Diversity Library for Multistage-Active Starting Points for Next-Generation Antimalarials” (ACS Infect Dis, 2020)

Experiment: Toxicity liver stage against HepG2, at 10uM
Type: cell-based
Parameters: test concentration 10 uM, cell line HepG2-A16-CD81EGFP
Conditions: human, HepG2-A16-CD81EGFP cells; read-out: INHIBITION
In short: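 Uninfected HepG2-A16-CD81EGFP cells, 3 × 10^3 per well, 1536-well, plated on prespotted compound at 10 μM final, parasite-free screening media added to match infected plates; puromycin 10 μM positive, DMSO 0.5% negative; run in parallel with 48 h PbLuc assay at 37 °C, 5% CO2; viability by CellTiter-Glo luminescence, normalized to controls.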

Row | Structure (SMILES) | cytotoxicity at 10 µM [%]
1 | Cc1cc2ncn(C(=O)N3CCOCC3)c2cc1C | -1.45
2 | CC1CCN(c2ncc(C#N)c(N)n2)CC1 | 15.5
3 | CCN1CC(COc2ccc(OC)cc2)Oc2ccncc2S1(=O)=O (stereo unspecified) | -7.6
4 | O=C1c2cccnc2OC(CN2CCOCC2)CN1C1CCC1 (stereo unspecified) | -4.18
5 | Nc1nc2c(c(NC(=O)Nc3ccc(Cl)c(Cl)c3)n1)CCCC2 | -6.92
6 | CN(C)S(=O)(=O)N1CC(c2nc(-c3ccsc3)no2)C1 | -6.6
7 | O=C(c1ccccn1)N1CCC(Oc2cccnc2)CC1 | -3.59
8 | CN1C(Cn2cccn2)C[C@@H]2CN(Cc3cnn(C)c3)CC[C@@H]21 (stereo partly specified) | 3.16
9 | COCCN1CCn2cc(CNC(=O)C3CCC3)nc2C1 | 3.68
10 | COC[C@@]12CCO[C@@H]1CCN(C(=O)Cc1ccccc1C)C2 | 2.05
11 | CCS(=O)(=O)N1CC[C@H]2[C@H]1CC(=O)N2Cc1csc(C)n1 | -133
12 | COCC1COCCC12CCN(C(=O)COc1ccccc1)CC2 (stereo unspecified) | -1.69
13 | Cc1noc([C@@H]2CC[C@@H]3[C@@H](CCN3S(C)(=O)=O)O2)n1 | -2.16
14 | COc1ncccc1C(=O)N1CC[C@H]2C[C@H](c3noc(C)n3)O[C@@H]2C1 | 5.31
15 | CCCc1nnsc1C(=O)NCC1CCN(c2ccccn2)CC1 | -16.7
16 | O=S(=O)(NCC1CCN(c2cnccn2)CC1)c1c(F)cccc1F | 10.4
17 | COCc1c(C(=O)O)nnn1Cc1cccc(C(F)(F)F)c1 | 2.17
18 | O=C(NCCO)c1sc2ncccc2c1C1CN(C2CCCC2)CCO1 (stereo unspecified) | 10.8
19 | Cc1cc(C)nc(C2CCN(C3CCOCC3)C2)n1 (stereo unspecified) | 0.469
20 | Cc1ccccc1OC1CCN(S(=O)(=O)c2c(C)n[nH]c2C)CC1 | 0.0656
21 | Cc1nc2c(c(Nc3ccccn3)n1)CN(S(C)(=O)=O)CC2 | 11.1
22 | CN1CCOC(c2cncc(CCC(=O)N(C)C)n2)C1 (stereo unspecified) | 0.55
23 | CC(=O)N1CCCC(Cc2cnc(-c3c(C)nn(C)c3C)cn2)C1 (stereo unspecified) | -1.37

Row | Structure (SMILES) | cytotoxicity at 10 µM [%]
24 | Brc1csc(-c2noc(C3COCCO3)n2)c1 (stereo unspecified) | -1.92
25 | CCC(C)(C)C1CCCN1C(=O)c1coc(S(=O)(=O)NC)c1 (stereo unspecified) | -13.5
26 | CS(=O)(=O)NC(c1ccccc1)c1ccc2c(c1)CCCO2 (stereo unspecified) | 0.682
27 | COC(=O)c1cccc(C(=O)N(C)Cc2cccc(F)c2)c1 | 5.75
28 | COCCN(c1cc(C)nc2nc(C(F)(F)F)nn12)C1CCCC1 | -0.0692
29 | CCc1cc(=O)[nH]c(-c2ccc(NC(C)COC)nc2)n1 (stereo unspecified) | -146
30 | O=c1[nH]c(C2CCOC2)nc2ccc(Cl)cc12 (stereo unspecified) | -12
31 | CC(C)CN(C)S(=O)(=O)c1ccc(Cl)cc1C#N | -47.2
32 | CC(NC(=O)CNc1cc2c(cc1Cl)OCCO2)c1ccco1 (stereo unspecified) | -1.31
33 | Cn1c(SCc2noc(C(C)(C)C)n2)nnc1C1CCS(=O)(=O)C1 (stereo unspecified) | 8.32
34 | COCCCC(=O)Nc1[nH]nc(-c2ccncc2)c1C | -0.158
35 | CCOCCN1CCN(CCC(=O)N2CCCCC2)CC1C (stereo unspecified) | -5.99
36 | COc1cc(CSc2nnc(C)n2CC(N)=O)ccc1SC | -7.91
37 | COc1c(CNCc2ccccc2Cn2cccn2)c(C)nn1C | 9.79
38 | CCn1cc(S(=O)(=O)NCC(OC)c2cccc(Cl)c2)cn1 (stereo unspecified) | 10.1
39 | CC(Nc1cccc2c1OCCO2)C(=O)Nc1ccc(Cl)cc1 (stereo unspecified) | 2.84
40 | CNS(=O)(=O)c1cccc(C(C)NCc2ccccc2OC)c1 (stereo unspecified) | -2.59
41 | Cc1nc(C)c(CNCc2nnc3n2CCCC3C(F)(F)F)s1 (stereo unspecified) | 3.28
42 | Cc1cncc(NCC(O)c2ccco2)n1 (stereo unspecified) | 5.58
43 | O=C(NCc1ccccc1CN1CCCC1)Nc1cccnc1 | 6.75
44 | CC(C)(C)C(=O)NCCC(=O)NC(C)(C)c1ccc2c(c1)OCO2 | -1.26
45 | CSCC(=O)Nc1cccc(Oc2ccccn2)c1 | -6.1
46 | CNC(=O)CCNC(=O)c1ccccc1N1CCOCC1 | 2.29

Row | Structure (SMILES) | cytotoxicity at 10 µM [%]
47 | COc1ccc(F)cc1C[S+]([O-])CC(=O)NCC(C)C (stereo unspecified) | -5.95
48 | Cc1nc(C)n(C2CCCN(C(=O)CCn3ccnn3)C2)n1 (stereo unspecified) | -0.649
49 | O=C(Nc1ccccc1-c1cccs1)N1CCN(CC(F)F)CC1 | -2.11
50 | CCn1c(C)cc(C(=O)NCc2cccc(S(=O)(=O)NC)c2)c1C | -6.43
51 | COc1c(Br)cccc1CCNC(=O)c1csnn1 | -2.5
52 | CC(Nc1ccn(Cc2ccccn2)n1)C(=O)NC(C)(C)C (stereo unspecified) | -2.08
53 | COc1c(C)cnc(CN(C)C(=O)Nc2ccc3c(c2)CCO3)c1C | -0.921
54 | COc1ccc(C(NCc2cccc(C#N)c2)C(C)C)cc1 (stereo unspecified) | 17
55 | Cn1c(SCC(=O)NC(C)(C#N)C2CC2)nc2ccccc21 (stereo unspecified) | -2.15
56 | O=C(CCn1c(=O)oc2ccccc21)NCC(O)c1ccccc1 (stereo unspecified) | -15.6
57 | Cc1cc(-c2nnn(CCC(N)=O)n2)ccc1F | -8.71
58 | O=C(CN1CCCC1Cn1cncn1)Nc1cccnc1 (stereo unspecified) | -14.6
59 | Cc1cccc(CNCc2c(C)nn(C)c2N2CCOCC2)n1 | -10.9
60 | CCc1ccc(C(=O)Nc2ccc(CC3CC(=O)NC3=O)cc2)cc1 (stereo unspecified) | -13.5
61 | Cc1cnn(CC2CN(CCc3ccncc3)CCO2)c1 (stereo unspecified) | -13.6
62 | Cc1cc(C)cc(CN2CCN(C(=O)COCC3CCCO3)CC2=O)c1 (stereo unspecified) | 4.07
63 | CCCOCC(=O)N1CCC2(CC1)c1nc[nH]c1CCN2S(C)(=O)=O | 3.22
64 | Cn1ccnc1CN1CCC(c2ccnc(-c3cccc(O)c3)c2)C1 (stereo unspecified) | 6.52
65 | CCn1nc(CC(C)C)cc1C(=O)N1CCN([C@H]2CCCC[C@@H]2O)CC1 | -6.98
66 | Cc1nc(N2CCN(C)CC2)ncc1C(=O)N1CC[C@](C)(O)[C@H](C)C1 | 1.88
67 | Cc1cc(C2CCC2)nc(N2CC(n3cccn3)C2)n1 | -3.59
68 | CC(C)NS(=O)(=O)c1cc(C(=O)O)cc(-c2ccc3c(c2)OCO3)c1 | 0.873
69 | Cc1cc(C(=O)N2CCc3ncnc(N4CCSCC4)c3CC2)[nH]n1 | -6.98

Row | Structure (SMILES) | cytotoxicity at 10 µM [%]
70 | Nc1nnc(CCNc2ncnc3c2CCN(C(=O)C2CC2)C3)s1 | -7
71 | CCc1nnc(N2CCN(c3ccccc3)C(=O)C2)o1 | -8.74
72 | COc1cc(C2CC(=O)Nc3c2nc2n3CCCC2)cc(OC)c1O (stereo unspecified) | -9.59
73 | COc1ccc(OCc2cc(C(=O)N3CCOCC3)n[nH]2)c(Cl)c1 | -3.66
74 | Cc1cc(C)cc(CCC(=O)N(C)CCc2cn[nH]c2)c1 | 3.04
75 | O=C1OCCN1Cc1cc(C(F)(F)F)ccc1F | -5.52
76 | CCOC(=O)N1CCCn2nc(C(=O)NCCN(C)C)cc2C1 | 3.13
77 | Cc1cccnc1CN1CCC(c2nnc(Cn3cccn3)n2C)CC1 | -11.5
78 | CC(C)N(C)S(=O)(=O)N(C)Cc1ccc2c(c1)OCCO2 | -2.84
79 | CN1CCOC(CNCc2ccccc2OCc2ccccn2)C1 (stereo unspecified) | -9.39
80 | COc1cc(CNCc2ccc(-n3nc(C)cc3C)nc2)cc(OC)c1 | -8.57
81 | CN(Cc1nnc(C2CC2)o1)C1CCCN(c2cccnn2)C1 (stereo unspecified) | -10.7
82 | CC(C)(C)c1cc(NC(=O)CN2CCc3cncnc3C2)on1 | -8.78
83 | COc1cccc(S(=O)(=O)NC(=O)CCC2CCCO2)c1 (stereo unspecified) | -14.7
84 | COc1ccc(COCC(=O)N2CCCC(n3cncn3)C2)cc1 (stereo unspecified) | -11.1
85 | Cc1cnn(CC2CN(Cc3nc(-c4ccco4)no3)CCO2)c1 (stereo unspecified) | -20.3
86 | CN(Cc1cn(-c2ccccc2)nn1)C1CCCN(c2cccnn2)C1 (stereo unspecified) | -20.5
87 | c1ccc(-n2ccc(CN3CCCCC3Cn3cncn3)n2)cc1 (stereo unspecified) | -7.85
88 | CSc1ccc(C)c(C(=O)N2CCCC(n3cncn3)C2)c1 (stereo unspecified) | -13.1
89 | Cc1cnn(CC2CCCN2Cc2nccn2CC(F)(F)F)c1 (stereo unspecified) | -8.5
90 | CCN1CCN(C2CCN(Cc3nnc(C(C)C)o3)CC2)C1=O | -0.677
91 | CC(C)COC(C)C(=O)NCc1ccccc1 (stereo unspecified) | 4.79
92 | Fc1ccc(-c2nnc(CN3CCOC(Cn4cncn4)C3)o2)cc1 (stereo unspecified) | -5.97

Row | Structure (SMILES) | cytotoxicity at 10 µM [%]
93 | CCOc1c(Cl)cccc1NCc1cc(C)on1 | 1.04
94 | Cc1cnn(C2CCCN(C(=O)c3sccc3-n3cnnn3)C2)c1 (stereo unspecified) | -8.72
95 | O=C(CCc1cccnc1)N1CCCC(n2cncn2)C1 (stereo unspecified) | -10.9
96 | NC(=O)CN1CCCN(C(=O)Cc2ccc3ccccc3c2)CC1 | 7.82
97 | CCOc1nnc(CNC2CCCN(c3ccc(C)nn3)C2)s1 (stereo unspecified) | -9.31
98 | CN(C)C(=O)CN1CCC2(CCCN(Cc3cccn3C)C2)C1=O (stereo unspecified) | 11.3
99 | Cn1cc(N2C(=O)CC[C@@H]3[C@H]2CCN3Cc2ccncc2)cn1 | -8.85
100 | O=C(C1CCCC1)N1CCCC2(CCN(c3cnccn3)CC2)C1 | 9.53
101 | CC(=O)N1[C@H](CN(C)C)C[C@@H]2CN(C(=O)c3cccn3C)CC[C@@H]21 | 2.53
102 | CC(C)CNC(=O)[C@H]1CCS(=O)(=O)[C@@H]2CN(Cc3ccc(Cl)cc3)C[C@H]12 | -13.9
103 | O=C(Cc1ccccn1)N1CCc2ncnc(N3CCCC3)c2CC1 | -2.13
104 | Cc1nnc(N2C[C@H](Oc3ccccn3)[C@H]3OCCC[C@H]32)s1 | 10.7
105 | Cc1cccc(CN2Cc3ncn(C)c3C(COCC(=O)N(C)C)C2)n1 (stereo unspecified) | 4.56
106 | CC(C)N(C)Cc1cn2c(n1)CN(C(=O)Cc1ccsc1)CC2 | -11.1
107 | CN1C(=O)CC(c2cnn(C)c2)C12CCN(CC1CCOCC1)CC2 (stereo unspecified) | -3.19
108 | O=C(NCC1CC1)[C@@H]1CCO[C@@H]2CCN(Cc3ccc(F)cc3)C[C@H]21 | 1.42
109 | CC(C)n1c(=O)[nH]c2cn(-c3ccc(Cl)cc3)c(=O)n21 | -0.769
110 | CN(C)CCN1CCC2[C@@H]1CCN2Cc1ccc2c(c1)OCO2 (stereo partly specified) | -4.28
111 | CC(C)CC(=O)NCC1CCC(C(c2ccccn2)N(C)C)CC1 (stereo unspecified) | 12.2
